Source: ChEMBL document CHEMBL3739312, “Triazole-curcuminoids: A new class of derivatives for 'tuning' curcumin bioactivities?” (Bioorg Med Chem, 2016)
The source made the active and inactive calls. The rule behind the calls is not given here.

Columns and labels:
SH-SY5Y [1] = test: Antiproliferative activity against human SH-SY5Y cells assessed as cell viability at 40 uM after 48 hrs relative to control; assay type: functional; settings: read-out: Activity
How it was run: (§1)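 Single fixed concentration of 40 µM against HeLa or SH-SY5Y cells; viability given as mean ± S.E.M., n = 8 from two separate experiments.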

HeLa [2] = test: Antiproliferative activity against human HeLa cells assessed as cell viability at 40 uM after 48 hrs relative to control; assay type: functional; settings: read-out: Activity; how it was run: as §1
HeLa [3] = test: Inhibition of TNFalpha-induced NFkappaB activation assessed as TNFalpha-induced transcription level in human HeLa cells at 30 uM incubated for 6 hrs by luciferase reporter gene assay; assay type: cell-based; parameters: scale not given: the % may be the effect or the level left
How it was run: (§2)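 HeLa NF-κB luciferase reporter: cells plated at 5 × 10³/well; after 8 h, TNFα (20 ng/mL) applied for 6 h with or without compound. Firefly luciferase normalized to pRLTK Renilla by dual-luciferase read-out; n = 6–11 from 3–6 experiments.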

Tubulin (Homo sapiens) [4] = biological target: T1, Tubulin (Homo sapiens) (UniProt P68371+Q9H4B7+P0DPH7+P68366+Q13509+Q71U36+P04350+Q3ZCM7+P07437+P68363+Q9BQE3+Q6PEY2+Q13885+Q9BVA1+Q9BUF5); test: Inhibition of tubulin polymerization in human HeLa cells assessed as increase in soluble fraction incubated for 16 hrs by cellular assay; assay type: cell-based
How it was run: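 HeLa cells exposed 16 h; proteins extracted in presence of paclitaxel, pelletable and soluble fractions separated and resolved by SDS–PAGE.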

Tubulin (Homo sapiens) [5] = biological target: T1, Tubulin (Homo sapiens); test: Inhibition of tubulin (unknown origin) polymerization up to 60 uM; assay type: protein-complex assay
How it was run: (§3)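 Cell-free fluorescence-based tubulin polymerization kit; compound tested from 10 µM up to 60 µM.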

SH-SY5Y [6] = test: Antiproliferative activity against human SH-SY5Y cells assessed as cell viability after 48 hrs; assay type: functional, cell-based
HeLa [7] = test: Potentiation of TNFalpha-induced NFkappaB activation in human HeLa cells at 3 uM incubated for 6 hrs by luciferase reporter gene assay; assay type: cell-based; how it was run: as §2
HeLa [8] = test: Antiproliferative activity against human HeLa cells assessed as cell viability after 48 hrs; assay type: functional, cell-based
HeLa [9] = test: Cell cycle arrest in human HeLa cells at IC50 to 2 times IC50 after 8 hrs by FACS analysis; assay type: functional, cell-based
How it was run: (§4)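 HeLa cells seeded at 6 × 10⁵ cells/well, starved overnight, then exposed at IC50, 2× and 3× IC50 for 8 h or 16 h. Cells fixed in 70% EtOH overnight at −20 °C, then RNase-treated (100 µg/mL, 1 h, 37 °C) before cell-cycle phase analysis.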

HeLa [10] = test: Cell cycle arrest in human HeLa cells assessed as accumulation at […] phase at IC50 to 2 times IC50 after 16 hrs by FACS analysis; assay type: functional, cell-based; how it was run: as §4
Tubulin (Homo sapiens) [11] = biological target: T1, Tubulin (Homo sapiens); test: Inhibition of tubulin (unknown origin) polymerization at 10 uM; assay type: protein-complex assay; how it was run: as §3

inhibition (Tubulin (Homo sapiens) [4])	Activity (Tubulin (Homo sapiens) [5])	IC50 (SH-SY5Y [6]) [µM]	IC50 (HeLa [8]) [µM]	Activity (Tubulin (Homo sapiens) [11])	inhibition (Tubulin (Homo sapiens) [5])	SMILES	viability at 40 µM (SH-SY5Y [1]) [%]	viability at 40 µM (HeLa [2]) [%]	Activity (HeLa [3]) [%]	fold change (FC) (HeLa [7])	Activity (HeLa [9])	Activity (HeLa [10])
						COc1ccc(/C=C/c2cn(/C=C/c3cccc(OC)c3)nn2)cc1	52	55.1	81.3			
						COc1cccc(/C=C/c2cn(/C=C/c3ccccc3)nn2)c1	88.7	93.9	87			
inactive	inactive					COc1cccc(/C=C/n2cc(/C=C/c3cc(OC)c(OC)c(OC)c3)nn2)c1	99.9	77.9	42.2			
						Oc1ccc(/C=C/c2cn(/C=C/c3ccccc3)nn2)cc1	70.6	39.5	85.4			
						Oc1ccc(/C=C/n2cc(/C=C/c3ccc(O)c(O)c3)nn2)cc1	60.4	60.1	124			
inactive	inactive	17.8	36.4			COc1cc(/C=C/c2cn(/C=C/c3ccc(O)c(OC)c3)nn2)ccc1O	36.1	50.5	48	2		
						COc1cc(/C=C/c2cn(/C=C/c3ccc(O)cc3)nn2)ccc1O	55.4	56.8	96			
						C(=C\c1cn(/C=C/c2ccccc2)nn1)/c1ccccc1	118	70	79.9			
						COc1cccc(/C=C/n2cc(/C=C/c3ccc(O)c(OC)c3)nn2)c1	66.3	66.9	57			
						Oc1ccc(/C=C/n2cc(/C=C/c3ccccc3)nn2)cc1	48	50.7	88.9			
						COc1cccc(/C=C/n2cc(/C=C/c3ccccc3)nn2)c1	107	82.1	76.1			
						COc1ccc(/C=C/c2cn(/C=C/c3ccc(O)c(OC)c3)nn2)cc1	50	67.9	146			
						COc1cc(/C=C/n2cc(/C=C/c3ccc(O)cc3)nn2)ccc1O	50.3	83.5	73.2			
		17	18.7			COc1cccc(/C=C/n2cc(/C=C/c3ccc(O)c(O)c3)nn2)c1	27.7	16.6	97			
		9	17.2			COc1cccc(/C=C/c2cn(/C=C/c3ccc(O)cc3)nn2)c1	37.9	30.4	61.5			
						Oc1ccc(/C=C/c2cn(/C=C/c3ccc(O)cc3)nn2)cc1	49.6	55.3	112			
inactive	inactive	6.9	11.7			COc1ccc(/C=C/c2cn(/C=C/c3ccc(O)c(OC)c3)nn2)cc1O	18.1	7.9	15.3		inactive	Active
						Oc1ccc(/C=C/c2cn(/C=C/c3ccccc3)nn2)cc1O	40.1	18.4	167			
						COc1ccc(/C=C/c2cn(/C=C/c3ccccc3)nn2)cc1	126	69.2	74.5			
						COc1cc(/C=C/n2cc(/C=C/c3ccccc3)nn2)ccc1O	86.7	84.3	144			
inactive	inactive	7.8	13.6			COc1cc(/C=C/n2cc(/C=C/c3cc(OC)c(OC)c(OC)c3)nn2)ccc1O	23.5	23	27.5		inactive	Active
						COc1cc(/C=C/c2cn(/C=C/c3ccccc3)nn2)ccc1O	110	79.5	138			
						COc1cccc(/C=C/n2cc(/C=C/c3ccc(O)cc3)nn2)c1	68.9	41.9	94.3			
						COc1cccc(/C=C/c2cn(/C=C/c3cccc(OC)c3)nn2)c1	71.4	92.8	71			
						COc1cccc(/C=C/c2cn(/C=C/c3ccc(O)c(OC)c3)nn2)c1 (mixture of isomers)	65.3	38.7	88.9			
inactive	inactive	1.7	1.5			COc1cc(/C=C/c2cn(/C=C/c3ccc(O)cc3)nn2)cc(OC)c1OC	21.3	19.2	14.6		inactive	Active
						COc1cc(/C=C/c2cn(/C=C/c3ccccc3)nn2)cc(OC)c1OC	69.2	52.1	65.3			
		11.3	34			COc1ccc(/C=C/c2cn(/C=C/c3ccc(O)cc3)nn2)cc1	25.7	66.3	131			
inactive		16.1	21.8	inactive	Active	COc1cc(/C=C/C(=O)CC(=O)/C=C/c2ccc(O)c(OC)c2)ccc1O [CURCUMIN]	22.6	42.5	60.5		inactive	Active
